Bioassay records as filed in PubChem.
Rows were chosen to be rich in hits. Some 1.7% of all compounds tested hit in one or more screens of this group.
Cneo AK release – Cryptococcus neoformans cell lysis inducers, primary screen, AK release luminescence, single concentration | 360,000 tested, 0.2% active | AID 651654, 2012 | lysis activity, % at 15 µM | C. neoformans lysis, adenylate kinase release luminescence, 4 h; normalised: neutral wells 0, clomiphene wells 100;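 active means mean lysis activity across replicates of at least 80%, whatever share of replicates individually reach that level; inactive means mean lysis activity below 80%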
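Assay system: Cryptococcus neoformans yeast cells / Dosing: single-point compound dose / Timing: 4 h at 37 °C static, read 1 h later / Measured by: luminescence of released adenylate kinase using an AK detection reagent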
Ecoli rRNA inh – reduced GFP signal of wild-type E. coli, primary screen, bacterial rRNA inhibitor project, GFP/RFP fluorescence, OD600, single point. E. coli WT GFP vs humanized-ribosome RFP mutants, 24 h; hits give low values; DMSO median 0, no signal -100. 350,000 tested, 1.6% active. GFP signal change (wild-type ribosome), % (concentration not given with the values). AID 720706, 2013;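 active means significant combined selectivity score with lowered wild-type GFP, culture density cut under 30%, mutant RFP and density less affected; inactive means any of these conditions unmet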
F508del corr – F508del CFTR correction, initial screen, CFBE line, single point. AID 720511, 2013. 350,000 tested, 0.36% active. CFBE cells, YFP halide quenching; stimulated with forskolin plus potentiator P3; % fluorescence drop versus neutral controls. activity (quench increase), % at 7.58 µM;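 active means mean added fluorescence quench of at least 8% versus neutral control, with both replicates also reaching 8%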;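 further: cells transiently co-express mutant CFTR-F508del with the halide-sensitive YFP; corrector assay measuring rescue of mutant channel to the surface after 24 h compound exposure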
CaV13 FRET inh – Disruptors of the CACNA1D IQ motif to Ca2+-dependent inactivation inhibitor domain association, primary screening, Förster resonance energy transfer in intact living …; 340,000 tested, 0.098% active; HEK cells, CFP/YFP FRET ICDI-IQ, plate reader, 10 min; percent FRET-ratio fall versus neutral wells; inhibition, % at 12.3 µM;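 active means mean replicate inhibition of at least 30% and at least 1% of replicates passing that level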;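 further: 0% = median of the neutral control wells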
Active calls of the source: *; ? = inconclusive; / = not tested or not shown; ! = not confirmed by another sample.

SMILES | Cneo AK release | Ecoli rRNA inh | F508del corr | CaV13 FRET inh
O=C(/C=C/c1ccc2c(c1)OCCCO2)c1ccccc1O | / | -33* | / | -3
CCCNC(=O)Nc1ccc2c(c1)C(=O)N(C)[C@@H]1CC[C@H](CC(=O)O)O[C@H]1CO2 | -5 | 3 | 0 | /
O=C(C[C@H]1C=C[C@H](NC(=O)c2ccc(F)cc2)[C@H](CO)O1)NCc1ccncn1 | 4 | 3 | -1 | /
C(=N\Nc1nc2ccccc2s1)/c1ccccn1 | / | -30* | 3 | -2
Cc1nnc(-c2ccc(N3CCOCC3)c([N+](=O)[O-])c2)o1 | 1 | / | / | /
CN(C)c1ccc(C(=S)NC2CCCCC2)cc1 | / | 9 | 1 | 0
CC(C)NC(=O)N(C)C[C@@H]1Oc2cc(C#CC(C)(C)O)ccc2S(=O)(=O)N([C@H](C)CO)C[C@@H]1C | -3 | 5 | -2 | /
C[C@@H]1CCCCO[C@H](CN(C)Cc2ccncc2)[C@@H](C)CN([C@H](C)CO)C(=O)c2cc(N(C)C)ccc2O1 | 110* | 9 | 3 | -6
CCS(=O)(=O)Nc1ccc2c(c1)C(=O)N(C)C[C@H](OC)[C@H](C)CN(C(=O)COC)[C@H](C)CO2 | / | 1 | 0 | /
COc1ccc2cc(-c3[nH]ncc3CN3CCCC3c3nonc3C)ccc2c1 (stereo not drawn) | 0 | -23* | ? | -5
Cc1ccc(NC(=S)NC(=O)c2ccc(F)cc2)cc1S(=O)(=O)Nc1ccccc1Cl | / | -26* | / | -7
COc1ccccc1N1CCN(c2ccc([N+](=O)[O-])cn2)CC1 | -1 | -21* | / | -2
O=C(Nc1ccccc1N1CCCC1)c1ccc([N+](=O)[O-])o1 | -2 | -10 | -4 | -3
NC(=O)c1ccccc1N/C=C/C(=O)c1ccco1 | / | / | / | -7
Cc1onc(-c2ccccc2)c1-c1nnc(-c2ccccc2C(F)(F)F)o1 | -2 | -20* | 1 | -4
Cc1c(Cc2ccccc2)c(=O)oc2c(C)c(OC(C)C(=O)NCC3CCC(C(=O)O)CC3)ccc12 (stereo not drawn) | -4 | -21* | 0 | /
COc1ccccc1CNC(=O)C[C@@H]1CC[C@@H]2[C@H](COC[C@@H](O)CN2Cc2ccccc2)O1 | 109* | -4 | -2 | /
Cc1ccc(N/N=C(\C#N)C(N)=S)cc1C | / | -33* | -1 | 0
CC1CN(S(=O)(=O)c2ccc(C(=O)N3CCc4ccccc43)cc2)CC(C)O1 (stereo not drawn) | 0 | 7 | 16* | -7
COc1cc(OC)c2c(-c3cccc(-c4ccc(OC)c(F)c4)c3)cc(=O)oc2c1 | 0 | 11 | 8.5* | -6
O=C(c1ccc(F)cc1)N1CCCC(c2nc(-c3ccncc3)no2)C1 (stereo not drawn) | -2 | -2 | 0 | -10
COc1ccc(NC(=O)Nc2ccc3c(c2)C(=O)N([C@@H](C)CO)C[C@@H](C)[C@H](CN(C)Cc2ccc(C(F)(F)F)cc2)OCCCC[C@@H](C)O3)cc1 | 49 | -2 | -3 | /
C[C@@H]1CN([C@@H](C)CO)C(=O)c2cccc(N(C)C)c2O[C@H]1CN(C)C(=O)Nc1ccc(C(F)(F)F)cc1 | 99* | -4 | 0 | /
C[C@@H]1CN([C@H](C)CO)C(=O)Cc2cc(NC(=O)CCCCCC(=O)Nc3ccccc3N)ccc2O[C@H]1CN(C)Cc1ccc2c(c1)OCO2 | 92* | -5 | 1 | /
Cc1noc(C)c1S(=O)(=O)Nc1ccc2c(c1)CC(=O)N([C@H](C)CO)C[C@H](C)[C@H](CN(C)S(=O)(=O)c1cccs1)O2 | 115* | 1 | 0 | /
C[C@@H]1CN([C@@H](C)CO)C(=O)c2cc(-c3cncnc3)cnc2O[C@H]1CN(C)C(=O)CN1CCOCC1 | 105* | 6 | 0 | /
c1ccc(-n2c(SCc3nc(-c4cccs4)no3)nnc2-c2ccco2)cc1 | / | -22* | 0 | -9
Nc1ccc(S(=O)(=O)Nc2cnc3ccccc3n2)cc1 | -2 | 19 | 11*! | -4
N=c1ccn(CC(=O)c2ccc(-c3ccccc3)cc2)cc1 | / | -41* | 5 | -19
CCn1c(O)c(C=Nc2ccccc2)sc1=S | / | 9 | / | -6
